Reference: ChEMBL document CHEMBL1140861, “Short antisense oligonucleotides with novel 2'-4' conformationaly restricted nucleoside analogues show improved potency without increased toxicity in animals” (J Med Chem, 2009)
Active and inactive are the calls of the source. The calls are words filed in the database; no cut-off is given here.

Tests used:
Mus musculus [1] = test: Reduction of PTEN mRNA expression in ip dosed BALB/c mouse administered twice a week for 3 weeks assessed as antisense oligonucleotide level in liver measured after 72 hrs of last dose; format: functional, organism-based
Mus musculus [2] = test: Reduction of PTEN mRNA level in BALB/c mouse liver at 66 mg/kg, ip after 72 hrs; format: functional, organism-based; design: dose 66 mg/kg
Summary of the method: (§1)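 Balb/c mice, 6 weeks old, n = 4 per dose group, single ip doses of 32, 66 or 100 mg/kg; killed 72 h after administration; serum ALT and liver PTEN mRNA quantified after sacrifice; errors as sd.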

Mus musculus [3] = test: Toxicity in BALB/c mouse assessed as increase in liver weight at 1.5 mg/kg, ip administered twice a week for 3 weeks measured after 72 hrs of last dose; format: organism-based; design: dose 1.5 mg/kg, route intraperitoneal; conditions: in vivo
Summary of the method: (§2)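 Male Balb/c mice, 6 weeks old, dosed ip twice weekly for 3 weeks at 0.5, 1.5, 4.7 and 15 mg/kg (two ASOs) or 0.7, 2.3, 7.2 and 23 mg/kg (MOE control); sacrificed 72 h after last dose; ALT, liver PTEN mRNA, liver and spleen weights and body weight gain assessed; ED50 derived; errors as sd.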

Mus musculus [4] = test: Toxicity in BALB/c mouse assessed as increase in liver weight at 15 mg/kg, ip administered twice a week for 3 weeks measured after 72 hrs of last dose; format: organism-based; design: dose 15 mg/kg, route intraperitoneal; conditions: in vivo; summary of the method: as §2
Mus musculus [5] = test: Reduction of PTEN mRNA level in ip dosed BALB/c mouse liver after 72 hrs; format: functional
Mus musculus [6] = test: Hepatotoxicity in BALB/c mouse assessed as increase in liver ALT level at 1.5 mg/kg, ip administered twice a week for 3 weeks measured after 72 hrs of last dose; format: toxicity, organism-based; design: dose 1.5 mg/kg, route intraperitoneal; conditions: in vivo; summary of the method: as §2
Mus musculus [7] = test: Metabolic stability in BALB/c mouse liver assessed as antisense oligonucleotide level at 18 mg/kg; format: ADME, organism-based; design: dose 18 mg/kg; conditions: in vivo
Mus musculus [8] = organism: Mus musculus; test: Binding affinity to mouse PTEN mRNA assessed as melting temperature
Summary of the method: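 Tm of ASO–RNA duplex, i.e. melting temperature of the ASO hybridised to its complementary RNA.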

Mus musculus [9] = test: Toxicity in BALB/c mouse assessed as increase in spleen weight at 0.5 mg/kg, ip administered twice a week for 3 weeks measured after 72 hrs of last dose; format: organism-based; design: dose 0.5 mg/kg, route intraperitoneal; conditions: in vivo; summary of the method: as §2
Mus musculus [10] = test: Toxicity in BALB/c mouse assessed as reduction in body weight at 0.5 mg/kg, ip administered twice a week for 3 weeks measured after 72 hrs of last dose; format: organism-based; design: dose 0.5 mg/kg, route intraperitoneal; conditions: in vivo; summary of the method: as §2
Mus musculus [11] = test: Toxicity in BALB/c mouse assessed as reduction in body weight at 1.5 mg/kg, ip administered twice a week for 3 weeks measured after 72 hrs of last dose; format: organism-based; design: dose 1.5 mg/kg, route intraperitoneal; conditions: in vivo; summary of the method: as §2
Mus musculus [12] = test: Toxicity in BALB/c mouse assessed as increase in spleen weight at 1.5 mg/kg, ip administered twice a week for 3 weeks measured after 72 hrs of last dose; format: organism-based; design: dose 1.5 mg/kg, route intraperitoneal; conditions: in vivo; summary of the method: as §2
Mus musculus [13] = test: Hepatotoxicity in BALB/c mouse assessed as increase in liver ALT level at 100 mg/kg, ip after 72 hrs; format: toxicity, organism-based; design: dose 100 mg/kg, route intraperitoneal; conditions: in vivo; summary of the method: as §1
Mus musculus [14] = test: Toxicity in BALB/c mouse assessed as reduction in body weight at 4.7 mg/kg, ip administered twice a week for 3 weeks measured after 72 hrs of last dose; format: organism-based; design: dose 4.7 mg/kg, route intraperitoneal; conditions: in vivo; summary of the method: as §2
Mus musculus [15] = test: Reduction of PTEN mRNA level in ip dosed BALB/c mouse liver administered twice a week for 3 weeks measured after 72 hrs of last dose; format: functional; summary of the method: as §2
Mus musculus [16] = test: Toxicity in BALB/c mouse assessed as increase in spleen weight at 4.7 mg/kg, ip administered twice a week for 3 weeks measured after 72 hrs of last dose; format: organism-based; design: dose 4.7 mg/kg, route intraperitoneal; conditions: in vivo; summary of the method: as §2
Mus musculus [17] = test: Hepatotoxicity in BALB/c mouse assessed as increase in liver ALT level at 15 mg/kg, ip administered twice a week for 3 weeks measured after 72 hrs of last dose; format: toxicity, organism-based; design: dose 15 mg/kg, route intraperitoneal; conditions: in vivo; summary of the method: as §2
Mus musculus [18] = test: Toxicity in BALB/c mouse assessed as reduction in body weight at 15 mg/kg, ip administered twice a week for 3 weeks measured after 72 hrs of last dose; format: organism-based; design: dose 15 mg/kg, route intraperitoneal; conditions: in vivo; summary of the method: as §2
Mus musculus [19] = test: Toxicity in BALB/c mouse assessed as increase in liver weight at 0.5 mg/kg, ip administered twice a week for 3 weeks measured after 72 hrs of last dose; format: organism-based; design: dose 0.5 mg/kg, route intraperitoneal; conditions: in vivo; summary of the method: as §2
Mus musculus [20] = test: Toxicity in BALB/c mouse assessed as increase in liver weight at 4.7 mg/kg, ip administered twice a week for 3 weeks measured after 72 hrs of last dose; format: organism-based; design: dose 4.7 mg/kg, route intraperitoneal; conditions: in vivo; summary of the method: as §2
Mus musculus [21] = test: Hepatotoxicity in BALB/c mouse assessed as increase in liver ALT level at 0.5 mg/kg, ip administered twice a week for 3 weeks measured after 72 hrs of last dose; format: toxicity, organism-based; design: dose 0.5 mg/kg, route intraperitoneal; conditions: in vivo; summary of the method: as §2
Mus musculus [22] = test: Toxicity in BALB/c mouse assessed as increase in spleen weight at 15 mg/kg, ip administered twice a week for 3 weeks measured after 72 hrs of last dose; format: organism-based; design: dose 15 mg/kg, route intraperitoneal; conditions: in vivo; summary of the method: as §2
Mus musculus [23] = test: Reduction of PTEN mRNA level in BALB/c mouse liver at 100 mg/kg, ip after 72 hrs; format: functional; summary of the method: as §1
Mus musculus [24] = test: Reduction of PTEN mRNA level in BALB/c mouse liver at 32 mg/kg, ip after 72 hrs; format: functional, organism-based; design: dose 32 mg/kg; summary of the method: as §1
Mus musculus [25] = test: Reduction of PTEN level in ip dosed BALB/c mouse liver at 37 mg/kg by Western blot analysis; format: functional, organism-based; design: dose 37 mg/kg
Mus musculus [26] = test: Hepatotoxicity in BALB/c mouse assessed as increase in liver ALT level at 4.7 mg/kg, ip administered twice a week for 3 weeks measured after 72 hrs of last dose; format: toxicity, organism-based; design: dose 4.7 mg/kg, route intraperitoneal; conditions: in vivo; summary of the method: as §2
bEND = test: Reduction in mouse PTEN mRNA level expressed in mouse bEND cells; format: functional, cell-based
Summary of the method: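 bEND mouse brain endothelial cells transfected with ASO using lipofectin; PTEN mRNA reduction measured over a dose range; IC50 taken from dose-response curves.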

With Cc1cn([C@@H]2O[C@@]3(COP(O)(=S)O[C@H]4[C@H]5O[C@@H](C)[C@]4(COP(O)(=S)O[C@H]4C[C@H](n6cc(C)c(=O)[nH]c6=O)O[C@@H]4COP(O)(=S)O[C@H]4[C@@H](O)[C@H](n6cnc7c6N=CNC7N)O[C@@H]4COP(O)(=S)O[C@H]4[C@@H](O)[C@H](n6cnc7c(=O)[nH]c(N)nc76)O[C@@H]4COP(O)(=S)O[C@H]4[C@@H](O)[C@H](n6ccc(N)nc6=O)O[C@@H]4COP(O)(=S)O[C@H]4[C@@H](O)[C@H](n6cnc7c(N)ncnc76)O[C@@H]4COP(O)(=S)O[C@H]4[C@@H](O)[C@H](n6ccc(N)nc6=O)O[C@@H]4COP(O)(=S)O[C@H]4[C@@H](O)[C@H](n6cc(C)c(=O)[nH]c6=O)O[C@@H]4COP(O)(=S)O[C@H]4[C@@H](O)[C@H](n6cnc7c(=O)[nH]c(N)nc76)O[C@@H]4COP(O)(=S)O[C@H]4[C@@H](O)[C@H](n6cnc7c(=O)[nH]c(N)nc76)O[C@@H]4COP(O)(=S)O[C@H]4[C@@H](O)[C@H](n6ccc(N)nc6=O)O[C@@H]4COP(O)(=S)O[C@H]4[C@H]6O[C@@H](C)[C@]4(COP(O)(=S)O[C@H]4[C@H]7O[C@@H](C)[C@]4(COP(=O)(O)O)O[C@H]7n4ccc(=O)[nH]c4=O)O[C@H]6n4cc(C)c(N)nc4=O)O[C@H]5n4ccc(=O)[nH]c4=O)[C@H](C)O[C@@H]2[C@@H]3O)c(=O)nc1N (stereo partly drawn) the EC50 (Mus musculus [1]) was 6.3 µg/g, the Activity (Mus musculus [2]) was “Active” and the Activity (Mus musculus [3]) was “Non-toxic”. The Activity (Mus musculus [4]) was “Non-toxic”, the ED50 (Mus musculus [5]) was 9 mg/kg and the Activity (Mus musculus [6]) was “Toxic”. The Stability (Mus musculus [7]) was 25 µg/g, the Tm (Mus musculus [8]) was 59.1 °C and the Activity (Mus musculus [9]) was “Non-toxic”. For the same compound, the Activity (Mus musculus [10]) was “Toxic”, the Activity (Mus musculus [11]) was “Toxic” and the Activity (Mus musculus [12]) was “Non-toxic”. For the same compound, the Activity (Mus musculus [13]) was “Non-toxic”, the Activity (Mus musculus [14]) was “Toxic” and the ED50 (Mus musculus [15]) was 2.4 mg/kg. For the same compound, the Activity (Mus musculus [16]) was “Non-toxic”, the Activity (Mus musculus [17]) was “Toxic” and the Activity (Mus musculus [18]) was “Toxic”. The Activity (Mus musculus [19]) was “Non-toxic”, the Activity (Mus musculus [20]) was “Non-toxic” and the Activity (Mus musculus [21]) was “Toxic”. For the same compound, the Activity (Mus musculus [22]) was “Non-toxic”, the Activity (Mus musculus [23]) was “Active” and the Activity (Mus musculus [23]; route intraperitoneal) was >90%. The Activity (Mus musculus [24]) was “Active”, the Activity (Mus musculus [25]) was “Active” and the Activity (Mus musculus [26]) was “Toxic”. The IC50 (bEND) was 5.8 nM.
